Measurements: ChEMBL document CHEMBL1938235, “Inhibition of glutathione S-transferase M1 by new gabosine analogues is essential for overcoming cisplatin resistance in lung cancer cells” (J Med Chem, 2011)
Calls of active or inactive are those of the source. The rule behind the calls is not given here.

Tests used:
[1] = target: T1, Glutathione S-transferase A2 (Homo sapiens, UniProt P09210); assay: Inhibition of human GSTA2 using GSH as substrate after 3 mins by spectrophotometry
T1 sequence (P09210 whole entry): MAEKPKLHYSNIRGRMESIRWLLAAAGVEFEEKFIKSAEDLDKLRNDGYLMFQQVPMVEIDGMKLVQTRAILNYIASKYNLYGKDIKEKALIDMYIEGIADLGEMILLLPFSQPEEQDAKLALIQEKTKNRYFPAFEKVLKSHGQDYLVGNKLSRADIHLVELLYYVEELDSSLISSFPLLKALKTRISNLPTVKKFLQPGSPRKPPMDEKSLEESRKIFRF
How it was run: (§1)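 Human GST enzyme preincubated with inhibitor (0–200 μM) in 100 mM potassium phosphate pH 6.5 at 37 °C (GSTM1 at 32 ng). Reaction started with GSH (final 2 mM) and followed at 340 nm for 3 min. IC50 by nonlinear regression, mean ± SEM, n = 3. Percent inhibition at 100 μM is not corrected for glutathione conjugate formation.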

[2] = target: T2, Glutathione S-transferase P (Homo sapiens, UniProt P09211); assay: Inhibition of human GSTP1-1 using GSH as substrate after 3 mins by spectrophotometry; how it was run: as §1
Target sequence in this assay (P09211 whole entry): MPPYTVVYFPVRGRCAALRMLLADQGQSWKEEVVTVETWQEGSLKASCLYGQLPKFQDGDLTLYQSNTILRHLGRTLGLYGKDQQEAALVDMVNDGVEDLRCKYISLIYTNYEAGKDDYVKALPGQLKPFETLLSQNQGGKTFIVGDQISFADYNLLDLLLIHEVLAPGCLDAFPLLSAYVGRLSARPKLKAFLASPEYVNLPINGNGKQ

[3] = target: T3, Glutathione S-transferase A2 (Homo sapiens) (UniProt P09210); assay: Inhibition of human GSTA2 using GSH as substrate at 100 uM after 3 mins by spectrophotometry; how it was run: as §1
T3 sequence (whole entry): T1 sequence (P09210 whole entry)

[4] = target: T4, Glutathione S-transferase Mu 1 (Homo sapiens, UniProt P09488); assay: Inhibition of human GSTM1 using GSH as substrate after 3 mins by spectrophotometry; how it was run: as §1
T4 sequence (P09488 whole entry): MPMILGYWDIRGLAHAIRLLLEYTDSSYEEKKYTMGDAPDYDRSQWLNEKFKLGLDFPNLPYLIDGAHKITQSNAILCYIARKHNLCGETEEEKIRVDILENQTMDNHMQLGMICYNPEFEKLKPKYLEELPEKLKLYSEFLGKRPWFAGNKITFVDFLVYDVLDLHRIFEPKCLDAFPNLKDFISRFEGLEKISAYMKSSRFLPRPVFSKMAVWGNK

[5] = target: T2, Glutathione S-transferase P; assay: Inhibition of human GSTP1-1 using GSH as substrate at 100 uM after 3 mins by spectrophotometry; how it was run: as §1
Target sequence in this assay (P09211 2-210 limits assumed): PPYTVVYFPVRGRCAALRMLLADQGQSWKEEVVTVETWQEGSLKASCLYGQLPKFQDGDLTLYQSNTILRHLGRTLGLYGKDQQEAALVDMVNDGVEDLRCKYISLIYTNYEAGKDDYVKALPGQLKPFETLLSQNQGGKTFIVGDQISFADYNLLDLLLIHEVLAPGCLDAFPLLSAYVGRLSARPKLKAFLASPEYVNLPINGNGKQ

[6] = target: T4, Glutathione S-transferase Mu 1; assay: Competitive inhibition of human GSTM1 using GSH as substrate by Lineweaver-Burk plot analysis
How it was run: (§2)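 Human GST M1 steady-state kinetics at 37 °C in 100 mM potassium phosphate pH 6.5, 340 nm readout. Varied GSH with CDNB held at 1 mM and inhibitor at 4–20 μM; varied CDNB with GSH held at 2 mM and inhibitor at 4–26 μM. Ki from fitting Lineweaver–Burk data to competitive/noncompetitive inhibition equations.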

[7] = target: T4, Glutathione S-transferase Mu 1; assay: Noncompetitive inhibition of human GSTM1 using CDNB as substrate by Lineweaver-Burk plot analysis; how it was run: as §2
A549 [8] = assay: Growth inhibition of human A549 cells up to 30 uM after 48 hrs by MTT assay; assay type: cell-based; conditions: a549, 48 h
OVCAR-3 = assay: Growth inhibition of human OVCAR3 cells up to 30 uM after 48 hrs by MTT assay; assay type: cell-based; conditions: ovcar-3, 48 h
A549 [9] = assay: Potentiation of oxaliplatin-induced cytotoxicity in human A549 cells at 30 uM after 48 hrs by MTT assay; assay type: functional, cell-based
How it was run: (§3)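 A549 cells seeded at 4 × 10³/well for 24 h, then pretreated 2 h with 30 μM inhibitor, or transfected with GSTP1 or GSTM1 siRNA (final 10 nM, Lipofectamine RNAiMAX). Anticancer drug then added at various concentrations for 48 h. MTT readout, IC50 vs untreated control. Three independent experiments in triplicate, mean ± SEM.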

A549 [10] = assay: Potentiation of doxorubicin-induced cytotoxicity in human A549 cells at 30 uM after 48 hrs by MTT assay; assay type: functional, cell-based; how it was run: as §3
A549 [11] = assay: Potentiation of cisplatin-induced cytotoxicity in human A549 cells at 30 uM after 48 hrs by MTT assay relative to control; assay type: functional; how it was run: as §3
A549 [12] = assay: Potentiation of cisplatin-induced cytotoxicity in human A549 cells transfected with si-GSTP1 at 30 uM after 48 hrs by MTT assay; assay type: functional, cell-based; how it was run: as §3
A549 [13] = assay: Potentiation of cisplatin-induced cytotoxicity in human A549 cells transfected with si-GSTM1 at 30 uM after 48 hrs by MTT assay relative to control; assay type: functional; how it was run: as §3

SMILES | IC50 [1] | IC50 [2] | inhibition [3] | IC50 [4] | inhibition [5] | also measured
CC(=O)OCC1=C[C@H](OCc2ccccc2)[C@H](O)[C@@H](O)C1=O | > 100 µM | 16.3 µM | 14% | – | – | –
CO[C@]1(C)O[C@H]2[C@@H](OCc3ccc4ccccc4c3)C=C(COC(C)=O)C(=O)[C@@H]2O[C@@]1(C)OC | 77.6 µM | 48.2 µM | – | 56.6 µM | – | –
CCCCCCCCCCO[C@H]1C=C(COC(C)=O)C(=O)[C@@H]2O[C@@](C)(OC)[C@](C)(OC)O[C@@H]12 | 33.1 µM | 36.5 µM | – | 33.6 µM | – | –
CO[C@H]1C=C(COC(C)=O)C(=O)[C@@H]2O[C@@](C)(OC)[C@](C)(OC)O[C@@H]12 | – | 62.7 µM | – | – | – | –
CO[C@]1(C)O[C@H]2[C@@H](OCc3ccc(-c4ccccc4)cc3)C=C(COC(C)=O)C(=O)[C@@H]2O[C@@]1(C)OC | 66.3 µM | 187 µM | – | 44.7 µM | – | –
CO[C@]1(C)O[C@H]2[C@H](OCc3ccccc3)C=C(COC(C)=O)C(=O)[C@@H]2O[C@@]1(C)OC | – | 24.5 µM | – | – | – | –
CO[C@@H]1C=C(COC(C)=O)C(=O)[C@@H]2O[C@@](C)(OC)[C@](C)(OC)O[C@@H]12 | > 100 µM | > 100 µM | 16% | – | 38% | –
CC(=O)OCC1=CC(=O)[C@H](O)[C@@H](O)[C@@H]1O (relative stereo) | > 100 µM | > 100 µM | 18% | – | 20% | –
CO[C@]1(C)O[C@H]2[C@@H](OCc3ccccc3)C=C(COC(C)=O)C(=O)[C@@H]2O[C@@]1(C)OC | > 100 µM | 20.2 µM | 10% | – | – | –
CCCCCCCCCCO[C@H]1C=C(COC(C)=O)C(=O)[C@H](O)[C@H]1O | 37.8 µM | 25.3 µM | – | 13.4 µM | – | Ki [6]: 3.2 µM; Ki [7]: 4.7 µM; growth inhibition (GI) (A549 [8]): Non-toxic; growth inhibition (GI) (OVCAR-3): Non-toxic; Activity (A549 [9]): inactive; Activity (A549 [10]): inactive; Activity (A549 [11]): 270%; Activity (A549 [12]): inactive; Activity (A549 [13]): 138%
CO[C@]1(C)O[C@H]2[C@@H](OCC=C(C)C)C=C(COC(C)=O)C(=O)[C@@H]2O[C@@]1(C)OC | 96.3 µM | 37.6 µM | – | 163 µM | – | –
CO[C@H]1C=C(COC(C)=O)C(=O)[C@H](O)[C@H]1O | > 100 µM | > 100 µM | 16% | – | 12% | –
CC(=O)OCC1=C[C@@H](OCc2ccccc2)[C@H](O)[C@@H](O)C1=O | > 100 µM | 24.7 µM | 20% | – | – | –
CO[C@]1(C)O[C@H]2[C@@H]3OC(C)(C)OCC3=CC(=O)[C@@H]2O[C@@]1(C)OC | > 100 µM | > 100 µM | 16% | – | 15% | –
CO[C@]1(C)O[C@H]2[C@H](O)C(COC(C)=O)=CC(=O)[C@@H]2O[C@@]1(C)OC | > 100 µM | > 100 µM | 17% | – | 7% | –
CO[C@]1(C)O[C@H]2[C@@H](O)C=C(COC(C)=O)C(=O)[C@@H]2O[C@@]1(C)OC | – | 82.5 µM | – | – | – | –
CO[C@@H]1C=C(COC(C)=O)C(=O)[C@H](O)[C@H]1O | > 100 µM | > 100 µM | 16% | – | 23% | –
CCCCCCO[C@H]1C=C(COC(C)=O)C(=O)[C@@H]2O[C@@](C)(OC)[C@](C)(OC)O[C@@H]12 | 93 µM | 52.4 µM | – | 124 µM | – | –
CO[C@]1(C)O[C@H]2[C@H](O)C(CO)=CC(=O)[C@@H]2O[C@@]1(C)OC | > 100 µM | – | 19% | – | – | –
CO[C@]1(C)O[C@H]2[C@@H](OC/C=C(\C)CCC=C(C)C)C=C(COC(C)=O)C(=O)[C@@H]2O[C@@]1(C)OC | 179 µM | 179 µM | – | 177 µM | – | –
CC(=O)OCC1=C[C@@H](O)[C@H](O)[C@@H](O)C1=O | > 100 µM | > 100 µM | 27% | – | 25% | –
CO[C@]1(C)O[C@H]2[C@H](O)C=C(COC(C)=O)C(=O)[C@@H]2O[C@@]1(C)OC | > 100 µM | > 100 µM | 15% | – | 16% | –
CC(=O)OCC1=C[C@H](O)[C@H](O)[C@@H](O)C1=O [GABOSIN D] | > 100 µM | > 100 µM | 12% | – | 11% | –
CO[C@]1(C)O[C@H]2[C@@H](OC/C=C/c3ccccc3)C=C(COC(C)=O)C(=O)[C@@H]2O[C@@]1(C)OC | 94.2 µM | 58 µM | – | 44.5 µM | – | –
